The source made the active and inactive calls. The calls are words filed in the database; no cut-off is given here.

The values below come from ChEMBL document CHEMBL2331286 (ACS Med Chem Lett, 2013).

Series [1] relates to Mus musculus. In words: In vivo inhibition of B-Raf V600E mutant-mediated ERK1/2 phosphorylation in tumor of po dosed CD1 nu/nu mouse bearing B-Raf V600E mutant harboring human A375P-F11 cells administered as single dose by duplex ELISA. The series is classed as functional, organism-based. The method in brief:
(§1)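 A375P-F11 xenografts in nude mice, oral gavage dosing in 0.5% HPMC/0.2% Tween-80 water pH 8.0. Tumors homogenized in Tris pH 7.5 lysis buffer with EDTA, EGTA, Triton X-100, SDS, phosphatase inhibitors, kept on ice; spun 14,000 rpm 15 min 4°C, flash frozen. Total and phospho-ERK1/2 measured by duplex electrochemiluminescent ELISA.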
Background: In an ELISA, binding on a coated surface is turned into a signal by an enzyme label.

Series [2] concerns Mus musculus. The series can be described thus: In vivo inhibition of B-Raf V600E mutant-mediated ERK1/2 phosphorylation in tumor of CD1 nu/nu mouse bearing B-Raf V600E mutant harboring human A375P-F11 cells at =< 30 mg/kg, po administered as a single dose measured after 24 hrs by duplex ELISA. The series is classed as functional, organism-based. Details: dose 30 mg/kg. The method in brief: as §1

Another series has as its system COLO 205. The series can be described thus: Inhibition of human COLO205 cell proliferation. The series is classed as functional, cell-based.
Series [3] is described as follows: Blood clearance in iv dosed rat. The series is classed as ADME, organism-based.
In the next series the target is T1, TGF-beta receptor type-1 (Homo sapiens, UniProt P36897).
T1 sequence (P36897 whole entry): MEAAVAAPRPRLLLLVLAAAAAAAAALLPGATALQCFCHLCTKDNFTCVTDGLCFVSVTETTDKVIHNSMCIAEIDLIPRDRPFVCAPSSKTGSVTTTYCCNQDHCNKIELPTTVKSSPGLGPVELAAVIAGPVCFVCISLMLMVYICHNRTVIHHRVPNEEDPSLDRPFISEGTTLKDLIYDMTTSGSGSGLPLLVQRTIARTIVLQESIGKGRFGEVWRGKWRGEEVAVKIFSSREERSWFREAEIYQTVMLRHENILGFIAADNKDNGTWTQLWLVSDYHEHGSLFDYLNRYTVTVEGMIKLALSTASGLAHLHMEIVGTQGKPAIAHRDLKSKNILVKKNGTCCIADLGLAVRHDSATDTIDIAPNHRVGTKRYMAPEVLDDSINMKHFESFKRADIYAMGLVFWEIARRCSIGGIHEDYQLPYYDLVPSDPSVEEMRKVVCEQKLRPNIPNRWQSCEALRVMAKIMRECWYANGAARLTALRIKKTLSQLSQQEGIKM
In words: Inhibition of Alk5 in TGF-beta-stimulated human HepG2 cells assessed as decrease in Smad2 phosphorylation treated for 45 mins prior to TGF-beta stimulation measured after 60 mins by odyssey blot scanner analysis. The series is classed as cell-based. In outline:
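HepG2 cells seeded at 500,000 cells/well, adhered overnight at 37°C/5% CO2 in BME+10% serum; compound added in serum-free medium for 45 min, then stimulated with 1 ng/ml TGF-β for 60 min.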

The test system of another series is A375P-F11. The series can be described thus: Antitumor activity against B-Raf V600E mutant harboring human A375P-F11 cells xenografted in po dosed CD1 nu/nu mouse assessed as tumor growth inhibition administered qd for 14 days by Vernier caliper. The series is classed as functional, organism-based. The method in brief:
(§2)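 A375P-F11 (single-cell clone of A375P selected by limiting dilution) grown as xenografts in nude mice; daily oral gavage started at ~150-200 mm3 tumors, vehicle 0.5% HPMC + 0.2% Tween-80 in water pH 8.0, 0.2 mL/20 g. Calipers twice weekly; volume = length x width² x 0.5; mean volume, n=7-8 mice/group. Complete regression = >93% volume decrease for ≥1 week.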

Series [4] relates to Mus musculus. The series can be described thus: In vivo inhibition of B-Raf V600E mutant-mediated ERK1/2 phosphorylation in tumor of CD1 nu/nu mouse bearing B-Raf V600E mutant harboring human A375P-F11 cells at => 3 mg/kg, po administered as single dose measured after 2 to 6 hrs by duplex ELISA. The series is classed as functional. In outline:
as §1

Series [5] relates to Mus musculus. The series can be described thus: Toxicity in CD1 nu/nu mouse bearing B-Raf V600E mutant harboring human A375P-F11 cells assessed as changes in body weight at 0.1 to 100 mg/kg, po qd for 14 days. The series is classed as organism-based. Details: dose 0.1-100 mg/kg, route oral. As to conditions: in vivo, 336 h.
For the next series, the system named is HFF. The series can be described thus: Inhibition of proliferation of human HFF cells harboring wild type B-Raf. The series is classed as cell-based.
Series [6] is described as follows: Antitumor activity against B-Raf V600E mutant harboring human A375P-F11 cells xenografted in CD1 nu/nu mouse assessed as tumor growth inhibition at 100 mg/kg, po qd for 14 days by Vernier caliper. It is filed as functional. The conditions noted are these: A375P-F11, 336 h, read-out: GI. In outline:
as §2
In general terms: Xenograft models place foreign cells or tissue in a host animal.

The next series concerns Rattus norvegicus. In words: Dose-normalized AUC in po dosed rat. It is filed as ADME, organism-based. The conditions noted are these: in vivo.
Series [7] is described as follows: Blood clearance in iv dosed dog. It is filed as ADME, organism-based, Canis lupus familiaris.
Another series has as its system Canis familiaris. The series can be described thus: Dose-normalized AUC in po dosed dog. It is filed as ADME, organism-based, Canis lupus familiaris. The conditions noted are these: in vivo.
For another series, the system named is SK-MEL-28. In words: Inhibition of B-Raf V600E mutant-driven SK-MEL-28 cell proliferation after 72 hrs by CellTiter-Glo luminescent assay. It is filed as functional, cell-based. As to conditions: Homo sapiens, SK-MEL-28, 72 h. A general note: In ATP-based viability assays light output follows the ATP content of the culture.
In series [8] the target is T2, Serine/threonine-protein kinase B-raf (Homo sapiens, UniProt P15056, V600E). In words: Inhibition of B-Raf V600E mutant in human SK-MEL-28 cells assessed as decrease in ERK phosphorylation incubated for 1 hr by immunoassay. The series is classed as cell-based.
For series [9], the target named is T2, Serine/threonine-protein kinase B-raf. The series can be described thus: Inhibition of N-terminal His tagged B-Raf V600E mutant (unknown origin) expressed in baculovirus infected insect cells co-expressing CDC37 assessed as decrease in biotinylated-MEK protein phosphorylation by AlphaScreen assay.
The nature of series [10]: Oral bioavailability in rat. The series is classed as ADME, organism-based. The conditions noted are these: in vivo.
Series [11] in a line: Oral bioavailability in monkey. The conditions noted are these: rhesus monkey, in vivo. It is filed as ADME, organism-based, Macaca mulatta.
The nature of series [12]: Blood clearance in iv dosed monkey. The conditions noted are these: rhesus monkey. It is filed as ADME, organism-based, Macaca mulatta.
Series [13] is described as follows: Intrinsic clearance in monkey liver microsome. The conditions noted are these: rhesus monkey, microsomes. The series is classed as ADME, Macaca mulatta.
The test system of the next series is Liver microsomes. The series can be described thus: Intrinsic clearance in rat liver microsome. It is filed as ADME.
Series [14] in a line: Oral bioavailability in dog. The series is classed as ADME, organism-based, Canis lupus familiaris. As to conditions: in vivo.
The nature of series [15]: Intrinsic clearance in dog liver microsome at 10 uM after 30 mins by LC/MS analysis. It is filed as ADME, Canis lupus familiaris. As to conditions: microsomes, 0.5 h.
Another series deals with Rhesus monkey. The series can be described thus: Dose-normalized AUC in po dosed monkey. The series is classed as ADME, organism-based, Macaca mulatta. As to conditions: in vivo.

T2 sequence (P15056 2-766 V600E limits assumed): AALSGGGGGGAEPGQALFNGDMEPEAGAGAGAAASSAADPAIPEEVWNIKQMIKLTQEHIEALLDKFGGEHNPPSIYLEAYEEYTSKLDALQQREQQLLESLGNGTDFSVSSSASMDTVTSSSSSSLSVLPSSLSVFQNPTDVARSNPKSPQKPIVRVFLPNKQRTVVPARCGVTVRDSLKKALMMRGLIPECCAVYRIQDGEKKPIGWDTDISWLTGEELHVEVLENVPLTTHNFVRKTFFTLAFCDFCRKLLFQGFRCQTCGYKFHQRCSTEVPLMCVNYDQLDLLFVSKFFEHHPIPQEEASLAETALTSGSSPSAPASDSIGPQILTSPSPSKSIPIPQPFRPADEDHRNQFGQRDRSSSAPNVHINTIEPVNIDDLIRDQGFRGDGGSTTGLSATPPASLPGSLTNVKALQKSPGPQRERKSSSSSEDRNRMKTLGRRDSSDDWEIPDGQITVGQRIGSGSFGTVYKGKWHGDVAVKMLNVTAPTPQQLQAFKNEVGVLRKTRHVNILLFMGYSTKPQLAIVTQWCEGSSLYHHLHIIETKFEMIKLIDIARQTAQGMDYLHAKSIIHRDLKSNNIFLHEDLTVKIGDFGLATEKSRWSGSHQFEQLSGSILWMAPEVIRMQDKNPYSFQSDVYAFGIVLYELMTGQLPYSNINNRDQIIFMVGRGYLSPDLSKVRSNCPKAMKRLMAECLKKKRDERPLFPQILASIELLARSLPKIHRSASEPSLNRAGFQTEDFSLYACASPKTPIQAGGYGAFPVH

`CC(C)(C)c1nc(-c2cccc(NS(=O)(=O)c3c(F)cccc3F)c2F)c(-c2ccnc(N)n2)s1` [DABRAFENIB]: the inhibition entry in the series with Mus musculus [1] was “Dose-dependent effect”. Besides, in the series with Mus musculus [2], the inhibition entry was “inactive”. The IC50 in the series with COLO 205 was determined as 7 nM; at TGF-beta receptor type-1, 3700 nM; in the series with HFF it was 3000 nM; with SK-MEL-28, 3 nM. The clearance in [3] worked out at 18 mL/min/kg; in series [7] it was 4 mL/min/kg. Moreover, the “growth inhibition (GI)” value in the series on A375P-F11 was “Dose-dependent effect”. This compound also registered an inhibition in vivo at 3 mg/kg with Mus musculus [4] above 50%. In addition, the Activity result in the series on Mus musculus [5] is “Non-toxic”. Moreover, the inhibition in vivo at 100 mg/kg in series [6] stood at 50%. The AUC/dose with Rattus norvegicus is 729 ng·h/mL/mg/kg; in the series with Canis familiaris, 3754 ng·h/mL/mg/kg.
For `CC(C)c1nc(-c2cccc(NS(=O)(=O)c3cccc(F)c3)c2)c(-c2ccnc(NCCCN(C)C)n2)s1`, the IC50 in [8] turned out to be 73 nM; in series [9] it was 28 nM.
As to `CC(C)c1nc(-c2cccc(NS(=O)(=O)c3c(F)cccc3F)c2F)c(-c2ccnc(Nc3ccc(N4CCOCC4)nc3)n2)s1`, the bioavailability in [10] came to 85%; in [11], 5%; in series [14], 10%. Also, the values for the clearance in series [12], in series [3] and in [7] were 39 mL/min/kg, 9 mL/min/kg and 38 mL/min/kg, respectively. Moreover, the half-maximal inhibitory concentration (IC50) worked out at 23 nM in series [8], 3.8 nM in series [9] and 48 nM in the series on SK-MEL-28. In addition, the CLH was determined as 8 mL/min/g in [13], 9 mL/min/g in the series on Liver microsomes and 53 mL/min/g in [15]. Moreover, the AUC/dose in the series on Rattus norvegicus is 1748 ng·h/mL/mg/kg; with Canis familiaris, 42 ng·h/mL/mg/kg; in the series with Rhesus monkey, 23 ng·h/mL/mg/kg.
With `CC(C)(C)c1nc(-c2cccc(NS(=O)(=O)c3cc(F)ccc3F)c2)c(-c2ccnc(N)n2)s1`, the half-maximal inhibitory concentration (IC50) was determined as 7 nM in series [8] and 8 nM in series [9]. For the same compound, the AUC/dose in the series with Rattus norvegicus is 27 ng·h/mL/mg/kg.
With `CC(C)(C)c1nc(-c2ccc(F)c(NS(=O)(=O)c3c(F)cccc3F)c2)c(-c2ccnc(NCCS(C)(=O)=O)n2)s1`, the values for the IC50 in series [8] and in series [9] were 11 nM and 13 nM, respectively. In the series on Rattus norvegicus, the AUC/dose came to 1373 ng·h/mL/mg/kg.
With `CC(C)c1nc(-c2cccc(NS(=O)(=O)c3c(F)cccc3F)c2)c(-c2ccnc(NCCS(C)(=O)=O)n2)s1`, the IC50 was 4 nM in series [8] and 1 nM in series [9]. Moreover, the AUC/dose in the series on Rattus norvegicus was 34 ng·h/mL/mg/kg.
As to `CC(C)c1nc(-c2cccc(NS(=O)(=O)c3cccc(F)c3)c2)c(-c2ccnc(NCC(N)=O)n2)s1`, the half-inhibitory concentration (IC50) in series [8] stood at 26 nM; in series [9], 11 nM. Further, in the series on Rattus norvegicus, the AUC/dose was 6 ng·h/mL/mg/kg.
As for `CC(C)c1nc(-c2cccc(NS(=O)(=O)c3cccc(F)c3)c2)c(-c2ccnc(NC3CC3)n2)s1`, the figures for the IC50 in series [8] and in [9] were 28 nM and 32 nM, respectively. Also, in the series with Rattus norvegicus, the AUC/dose amounted to 16 ng·h/mL/mg/kg.
On to `CC(C)c1nc(-c2ccc(F)c(NS(=O)(=O)c3c(F)cccc3F)c2)c(-c2ccnc(NCCS(C)(=O)=O)n2)s1`, for which the 50% inhibitory concentration (IC50) turned out to be 51 nM in series [8] and 13 nM in [9]. Besides, the AUC/dose in the series on Rattus norvegicus turned out to be 1024 ng·h/mL/mg/kg; in the series on Canis familiaris, 43 ng·h/mL/mg/kg.
For `CC(C)c1nc(-c2cccc(NS(=O)(=O)c3c(F)cccc3F)c2)c(-c2ccnc(N)n2)s1`, the concentration for half-maximal inhibition (IC50) in [8] worked out at 78 nM; in series [9] it was 40 nM. In the series with Rattus norvegicus, this compound came in with an AUC/dose of 23 ng·h/mL/mg/kg.
As for `CC(C)c1nc(-c2ccc(F)c(NS(=O)(=O)c3cccc(F)c3)c2)c(-c2ccnc(N)n2)s1`, the 50% inhibitory concentration (IC50) in [8] amounted to 2560 nM; in [9], 536 nM.
On to `CC(C)c1nc(-c2cccc(NS(=O)(=O)c3c(F)cccc3F)c2F)c(-c2ccnc(NCCS(C)(=O)=O)n2)s1`, for which the IC50 was determined as 7 nM in series [8] and 0.3 nM in series [9]. Further, the AUC/dose worked out at 125 ng·h/mL/mg/kg in the series with Rattus norvegicus and 68 ng·h/mL/mg/kg in the series on Canis familiaris.

The IC50 is the concentration that inhibits the measured activity by half. The term clearance denotes the rate of elimination divided by the concentration. A word on the bioavailability: it is dose-corrected exposure relative to a reference, in per cent.
